Common to all, as to type: ADME, organism-based
The test system of one series is Liver. The experiment in a line: Drug uptake in ddY mouse liver at 11.1 kBq, iv after 5 min by gamma counting. Conditions: in vivo. In outline:
(§1)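 Male ddY mice (6 weeks, 30–35 g) were given about 11.1 kBq of [125I]tracer in 0.1 mL i.v. via the tail vein. At each time point the animals were killed and organs dissected, weighed and gamma-counted. Uptake is expressed as % injected dose per gram of tissue, mean ± SD, n = 5–6.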

A further series relates to Spleen. Nature of the series: Drug uptake in ddY mouse spleen at 11.1 kBq, iv after 60 min by gamma counting. Conditions: in vivo, 1 h. The procedure, abridged: as §1
Another series relates to Lung. Nature of the series: Drug uptake in ddY mouse lung at 11.1 kBq, iv after 30 min by gamma counting. The note with it: in vivo, 0.5 h. In outline:
as §1

Series [1] has as its system Heart. Nature of the series: Drug uptake in ddY mouse heart at 11.1 kBq, iv after 0.5 min by gamma counting. The note with it: in vivo. In outline: (§2)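 Male ddY mice (6 weeks, 30–35 g) received about 11.1 kBq [125I]tracer in 0.1 mL i.v. via tail vein. Killed at set times, organs dissected and weighed, radioactivity gamma counted. Reported as % injected dose/g tissue, mean ± SD, n = 5–6.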

Series [2] concerns Heart. Nature of the series: Drug uptake in ddY mouse heart at 11.1 kBq, iv after 15 min by gamma counting. The note with it: in vivo. The procedure, abridged:
as §2

In series [3] the test system is Heart. Nature of the series: Drug uptake in ddY mouse heart at 11.1 kBq, iv after 180 min by gamma counting. The note with it: in vivo, 3 h. The procedure, abridged: as §2

From ChEMBL document CHEMBL1938298, “Synthesis and characterization of [¹²⁵I]2-iodo N-[(S)-{(S)-1-methylpiperidin-2-yl}(phenyl)methyl]3-trifluoromethyl-benzamide as novel imaging probe for glycine transporter 1” (Bioorg Med Chem, 2011) come the findings set out here.

For the molecule `CN1CCCC[C@H]1[C@@H](NC(=O)c1cccc(C(F)(F)F)c1[125I])c1ccccc1`, the Drug uptake was found to be 9.25 % ID/g with Liver; 5.86 % ID/g in the series with Spleen; 17.07 % ID/g with Lung; 8.19 % ID/g in the series on Heart [1]; 3.38 % ID/g in the series on Heart [2]; 1.79 % ID/g with Heart [3].
